Assay results: ChEMBL document CHEMBL1139419, “Quantitative structure-activity relationship studies on nitrofuranyl anti-tubercular agents” (2008)
Values after ≈ are worked out from the molar mass of the structure shown.

Tested on: Mycobacterium tuberculosis
Experiment: Antitubercular activity against Mycobacterium tuberculosis H37Rv assessed as drug level causing 90% growth inhibition after 7 days by microbroth dilution method
Type: functional
Conditions: for MIC: Mycobacterium tuberculosis, H37Rv, 168 h
Outline: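 Two-fold serial dilutions in 7H9 broth with 10% albumin-dextrose complex and 0.05% (v/v) Tween80, in round-bottom microtiter plates, with final concentrations starting at 200 μg/mL. Equal volume of H37Rv broth inoculum added. Incubated aerobically at 37°C for 7 days and read visually. MIC taken as the lowest concentration inhibiting 90% of growth relative to the no-drug control.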

## O=C(NCc1ccc(N2CCN(Cc3ccccc3)CC2)cc1)c1ccc([N+](=O)[O-])o1
  -logMIC: 2.4296
  MIC: 1.56 µg/mL (≈ 3.71 µM)

## O=C(NCc1ccc(N2CCS(=O)(=O)CC2)cc1)c1ccc([N+](=O)[O-])o1
  -logMIC: 0.8801
  MIC: 50 µg/mL (≈ 132 µM)

## O=C(NCc1ccc(N2CCCN(Cc3ccccc3)CC2)cc1)c1ccc([N+](=O)[O-])o1
  -logMIC: 3.0309
  MIC: 0.4 µg/mL (≈ 0.921 µM)

## CC(C)(C)OC(=O)N1CCN(c2ccc(CNC(=O)c3ccc([N+](=O)[O-])o3)cn2)CC1
  -logMIC: 5.7318
  MIC: 0.0008 µg/mL (≈ 0.00185 µM)

## CCOC(=O)N1CCN(c2ccc(CNC(=O)c3ccc([N+](=O)[O-])o3)cc2)CC1
  -logMIC: 4.8123
  MIC: 0.0062 µg/mL (≈ 0.0154 µM)

## O=C(NCc1ccco1)c1ccc([N+](=O)[O-])o1
  -logMIC: 1.5774
  MIC: 6.25 µg/mL (≈ 26.5 µM)

## CN1CCN(c2ccc3c(c2)CCN(C(=O)c2ccc([N+](=O)[O-])o2)C3)CC1
  -logMIC: 3.8697
  MIC: 0.05 µg/mL (≈ 0.135 µM)

## O=C(NCc1ccc(C(F)(F)F)cc1)c1ccc([N+](=O)[O-])o1
  -logMIC: 3.7983
  MIC: 0.05 µg/mL (≈ 0.159 µM)

## O=C(c1ccc([N+](=O)[O-])o1)N1CCC(Oc2ccc(OC(F)(F)F)cc2)CC1
  -logMIC: 5.6993
  MIC: 0.0008 µg/mL (≈ 0.002 µM)

## NC1CCN(c2ccc(CNC(=O)c3ccc([N+](=O)[O-])o3)cc2)C1 (configuration not stated)
  -logMIC: 2.6172
  MIC: 0.8 µg/mL (≈ 2.42 µM)

## COC(=O)NC(=O)c1ccc([N+](=O)[O-])o1
  -logMIC: 2.7286
  MIC: 0.4 µg/mL (≈ 1.87 µM)
